ChEMBL document CHEMBL1133522, “Chiral resolution, pharmacological characterization, and receptor docking of the noncompetitive mGlu1 receptor antagonist (+/-)-2-hydroxyimino- 1a, 2-dihydro-1H-7-oxacyclopropa[b]naphthalene-7a-carboxylic acid ethyl ester” (J Med Chem, 2000)

What was measured:
[1] = target: T1, Metabotropic glutamate receptor 1 (Homo sapiens, UniProt Q13255); test: Inhibition of Quisqualate-Induced PI Hydrolysis measured in CHO Metabotropic glutamate receptor 1 Expressing Cells; type: functional
In short: (§1)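 Human mGlu1b receptor, cloned and stably expressed in CHO cells. Inhibition of quisqualate-stimulated phosphoinositol hydrolysis. Each data point is a triplicate measurement from at least three independent experiments, given as mean ± SEM. Four-parameter logistic fit of concentration–response curves gives IC50 with 95% confidence intervals. Highest concentration tested was 30 µM, or 100 µM where solubility allowed.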
Target sequence in this assay (Q13255 whole entry): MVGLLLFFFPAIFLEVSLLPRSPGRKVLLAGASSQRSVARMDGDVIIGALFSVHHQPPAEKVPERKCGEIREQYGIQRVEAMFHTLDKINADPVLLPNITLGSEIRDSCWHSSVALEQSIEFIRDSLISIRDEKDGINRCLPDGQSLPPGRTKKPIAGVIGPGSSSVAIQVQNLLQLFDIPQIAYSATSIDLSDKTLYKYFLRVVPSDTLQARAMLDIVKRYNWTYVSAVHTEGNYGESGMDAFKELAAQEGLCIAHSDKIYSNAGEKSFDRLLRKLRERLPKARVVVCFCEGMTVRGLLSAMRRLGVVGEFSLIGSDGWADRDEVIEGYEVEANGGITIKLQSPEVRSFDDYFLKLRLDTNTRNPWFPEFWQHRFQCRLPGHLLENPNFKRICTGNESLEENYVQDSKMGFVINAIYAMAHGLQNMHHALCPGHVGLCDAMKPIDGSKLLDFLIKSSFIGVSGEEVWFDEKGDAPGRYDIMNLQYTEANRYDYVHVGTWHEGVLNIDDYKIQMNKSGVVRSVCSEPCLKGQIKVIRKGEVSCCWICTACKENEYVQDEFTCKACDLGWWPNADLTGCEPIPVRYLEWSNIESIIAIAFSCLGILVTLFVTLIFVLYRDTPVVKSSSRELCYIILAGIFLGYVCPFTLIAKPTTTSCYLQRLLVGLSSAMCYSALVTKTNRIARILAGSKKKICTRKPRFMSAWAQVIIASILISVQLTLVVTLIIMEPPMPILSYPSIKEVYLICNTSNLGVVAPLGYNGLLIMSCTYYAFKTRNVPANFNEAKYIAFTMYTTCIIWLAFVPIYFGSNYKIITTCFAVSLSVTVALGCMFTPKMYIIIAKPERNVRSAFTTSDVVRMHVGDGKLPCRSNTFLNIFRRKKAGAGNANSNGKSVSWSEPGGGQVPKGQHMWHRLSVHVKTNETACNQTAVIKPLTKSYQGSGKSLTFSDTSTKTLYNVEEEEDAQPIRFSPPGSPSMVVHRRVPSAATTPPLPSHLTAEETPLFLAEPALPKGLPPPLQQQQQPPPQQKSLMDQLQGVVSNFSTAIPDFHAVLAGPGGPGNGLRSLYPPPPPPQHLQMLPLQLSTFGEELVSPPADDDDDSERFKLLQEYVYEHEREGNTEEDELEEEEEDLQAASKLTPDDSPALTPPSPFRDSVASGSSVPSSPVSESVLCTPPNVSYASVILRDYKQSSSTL

[2] = target: T1, Metabotropic glutamate receptor 1; test: Inhibition of Quisqualate-Induced PI Hydrolysis measured in CHO Metabotropic glutamate receptor 1 Expressing Cells at a concentration of 30 uM; ne means No effect; type: functional; in short: as §1
Target sequence in this assay (Q13255 whole entry): as above

[3] = target: T1, Metabotropic glutamate receptor 1; settings: CHO; 100 uM
Target sequence in this assay (Q13255 19-1194 limits assumed): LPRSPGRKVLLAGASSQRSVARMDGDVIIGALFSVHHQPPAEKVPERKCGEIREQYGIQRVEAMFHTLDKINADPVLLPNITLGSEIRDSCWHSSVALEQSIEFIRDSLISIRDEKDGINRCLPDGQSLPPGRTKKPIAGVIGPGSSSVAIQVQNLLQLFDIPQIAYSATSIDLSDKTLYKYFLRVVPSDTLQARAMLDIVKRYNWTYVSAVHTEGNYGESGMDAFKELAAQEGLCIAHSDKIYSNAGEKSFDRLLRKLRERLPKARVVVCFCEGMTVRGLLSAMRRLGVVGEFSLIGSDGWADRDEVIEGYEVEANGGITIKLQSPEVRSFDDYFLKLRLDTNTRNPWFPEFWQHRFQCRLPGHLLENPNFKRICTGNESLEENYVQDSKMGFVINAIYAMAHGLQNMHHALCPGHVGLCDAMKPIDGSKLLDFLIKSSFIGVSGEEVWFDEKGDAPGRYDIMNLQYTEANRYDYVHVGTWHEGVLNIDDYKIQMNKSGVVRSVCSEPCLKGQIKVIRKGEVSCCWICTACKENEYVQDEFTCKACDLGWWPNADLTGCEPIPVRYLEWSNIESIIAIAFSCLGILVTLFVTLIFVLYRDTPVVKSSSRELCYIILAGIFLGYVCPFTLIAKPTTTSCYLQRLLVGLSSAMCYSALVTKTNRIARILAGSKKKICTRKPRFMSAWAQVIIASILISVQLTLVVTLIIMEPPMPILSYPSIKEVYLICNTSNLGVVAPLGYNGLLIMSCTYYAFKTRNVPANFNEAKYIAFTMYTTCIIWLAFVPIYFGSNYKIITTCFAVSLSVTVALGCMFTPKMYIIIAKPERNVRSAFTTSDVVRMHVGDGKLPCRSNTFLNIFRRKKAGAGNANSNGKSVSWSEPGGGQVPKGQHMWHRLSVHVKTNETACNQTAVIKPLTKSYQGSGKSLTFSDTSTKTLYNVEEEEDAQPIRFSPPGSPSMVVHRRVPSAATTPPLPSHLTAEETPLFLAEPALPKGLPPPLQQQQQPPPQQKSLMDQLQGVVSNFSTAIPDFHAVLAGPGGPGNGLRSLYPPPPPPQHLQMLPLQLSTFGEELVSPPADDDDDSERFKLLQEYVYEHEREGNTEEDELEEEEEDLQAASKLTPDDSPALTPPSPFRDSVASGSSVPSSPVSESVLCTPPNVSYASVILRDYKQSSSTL

| SMILES | IC50 [1] [nM] | IC50 [2] | inhibition [3] [%] |
| --- | --- | --- | --- |
| COC(=O)[C@@H](Cc1ccccc1)NC(=O)C12CC1/C(=N\O)c1ccccc1O2 (mixture of isomers) | 1400 |  |  |
| COC(=O)[C@H](Cc1ccccc1)NC(=O)[C@]12C[C@H]1/C(=N\O)c1ccccc1O2 | 430 |  |  |
| COC(=O)[C@@H](Cc1ccccc1)NC(=O)[C@@]12C[C@@H]1/C(=N\O)c1ccccc1O2 |  | Not Active |  |
| COC(=O)[C@H](Cc1ccccc1)NC(=O)C12CC1/C(=N\O)c1ccccc1O2 (mixture of isomers) | 1200 |  |  |
| CCOC(=O)[C@]12C[C@H]1/C(=N\O)c1ccccc1O2 | 1500 |  |  |
| CCOC(=O)[C@@]12CC1/C(=N\O)c1ccccc1O2 (stereo partly drawn) |  | Not Active | 53 |
| CCOC(=O)C12CC1/C(=N\O)c1ccccc1O2 (racemic) | 3400 |  |  |
